Results from ChEMBL document CHEMBL1140329, “Control of protein-protein interactions: structure-based discovery of low molecular weight inhibitors of the interactions between Pin1 WW domain and phosphopeptides” (J Med Chem, 2005).
Where a SMILES comes first, the peptide text is derived from it. [ ]: non-standard residue; d: D form. The star is where a group is joined. pT = C[C@@H](OP(=O)(O)O)[C@H](N)C(=O)O; Fmoc = O=C(OCC1c2ccccc2-c2ccccc21)*; Hydrocinnamoyl = O=C(CCc1ccccc1)*; ΔPro = O=C(O)[C@@H]1C=CCN1; Thz = O=C(O)[C@@H]1CSCN1; PhAc = O=C(Cc1ccccc1)*

Target: Peptidyl-prolyl cis-trans isomerase NIMA-interacting 1 (Homo sapiens, UniProt Q13526)
Sequence (Q13526 whole entry): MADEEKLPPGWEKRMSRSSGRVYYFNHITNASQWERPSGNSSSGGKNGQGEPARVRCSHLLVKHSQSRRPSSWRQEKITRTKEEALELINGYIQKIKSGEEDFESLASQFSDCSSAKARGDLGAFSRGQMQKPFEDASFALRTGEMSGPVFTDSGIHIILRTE
Experiment: Dissociation constant for human peptidyl-prolyl cis-trans isomerase NIMA-interacting 1
Outline: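 15N-labeled Pin1 WW domain (His6-tagged, expressed in E. coli BL21(DE3)) in 25 mM deuterated Tris-HCl pH 6.8, 50 mM NaCl, 5 mM DTT, 2.5 mM EDTA, 10% D2O; 600 MHz 1H-15N HSQC at 293 K. 50 μM protein titrated with ligand 0.025–1 mM final; chemical shift perturbations fitted to a single-site equation for KD.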

Row | Kd | Structure (SMILES)
1 | 28 µM | C[C@@H](OP(=O)(O)O)[C@H](NC(=O)CCCc1ccccc1)C(=O)N1CC=C[C@H]1C(N)=O
2 | > 2000 µM | NC(=O)[C@@H]1CCCN1C(=O)CCC(=O)O
3 | > 2000 µM | NC(=O)[C@@H]1CCCN1C(=O)CCCC(=O)O
4 | 910 µM | NC(=O)[C@@H]1CCCN1C(=O)[C@H](CCC/N=c1\c(O)c(O)c1=O)NC(=O)OCC1c2ccccc2-c2ccccc21
5 | 540 µM | NC(=O)[C@@H]1CCCN1C(=O)[C@H](CCCCNc1c(O)c(=O)c1=O)NC(=O)OCC1c2ccccc2-c2ccccc21
6 | 420 µM | CC(=O)N[C@H](C(=O)N1C[C@@H](F)C[C@H]1C(N)=O)[C@@H](C)OP(=O)(O)O
7 | > 2000 µM | CC(=O)N[C@@H](CCC(=O)O)C(=O)N1CCC[C@H]1C(N)=O (Ac-Glu-Pro-NH2)
8 | 400 µM | CC(=O)N[C@H](C(=O)N1CSC[C@H]1C(N)=O)[C@@H](C)OP(=O)(O)O (Ac-[pT]-[Thz]-NH2)
9 | 18 µM | CC(=O)N[C@H](C(=O)N1CC=C[C@H]1C(N)=O)[C@@H](C)OP(=O)(O)O (Ac-[pT]-[ΔPro]-NH2)
10 | 15 µM | C[C@@H](OP(=O)(O)O)[C@H](NC(=O)OCC1c2ccccc2-c2ccccc21)C(=O)N1CCC[C@H]1C(N)=O (Fmoc-[pT]-Pro-NH2)
11 | 32 µM | C[C@@H](OP(=O)(O)O)[C@H](NC(=O)CCc1ccccc1)C(=O)N1CCC[C@H]1C(N)=O (Hydrocinnamoyl-[pT]-Pro-NH2)
12 | 35 µM | C[C@@H](OP(=O)(O)O)[C@H](NC(=O)Cc1ccccc1)C(=O)N1CCC[C@H]1C(N)=O (PhAc-[pT]-Pro-NH2)
13 | 36 µM | CC(=O)N[C@H](C(=O)N1CC(F)CC1C(N)=O)[C@@H](C)OP(=O)(O)O (single isomer, unassigned)
14 | 800 µM | CC(=O)N[C@H](C(=O)N1CC(O)CC1C(N)=O)[C@@H](C)OP(=O)(O)O (single isomer, unassigned)

The next lines start with the compound.

Row | Structure (SMILES) | Kd
15 | NC(=O)[C@@H]1CCCN1C(=O)CCNS(=O)(=O)C(F)(F)F | > 2000 µM
16 | NC(=O)[C@@H]1CCCN1C(=O)CCP(=O)(O)O | > 2000 µM
17 | NC(=O)[C@@H]1CCCN1C(=O)CC/N=c1\c(O)c(O)c1=O | > 2000 µM
18 | C[C@@H](OP(=O)(O)O)[C@H](NC(=O)CCCCc1ccccc1)C(=O)N1CCC[C@H]1C(N)=O | 48 µM
19 | C[C@@H](OP(=O)(O)O)[C@H](NC(=O)CCCc1ccccc1)C(=O)N1CCC[C@H]1C(N)=O | 30 µM
20 | CC(=O)N[C@H](C(=O)N1CCC[C@@H]1C(N)=O)[C@@H](C)OP(=O)(O)O | 100 µM
21 | C[C@@H](OP(=O)(O)O)[C@H](NC(=O)C(c1ccccc1)c1ccccc1)C(=O)N1CCC[C@H]1C(N)=O | 38 µM
22 | C[C@@H](OP(=O)(O)O)[C@H](NC(=O)CCC(C)(c1ccc(O)cc1)c1ccc(O)cc1)C(=O)N1CC=C[C@H]1C(N)=O | 5 µM
23 | C[C@@H](OP(=O)(O)O)[C@H](NC(=O)OCC1c2ccccc2-c2ccccc21)C(=O)N1CC=C[C@H]1C(N)=O (Fmoc-[pT]-[ΔPro]-NH2) | 66 µM
24 | CC(=O)N[C@H](C(=O)N1CCC1C(N)=O)C(C)OP(=O)(O)O (single isomer, unassigned) | 160 µM
25 | CC(=O)N[C@H](C(=O)N1CCCCC1C(N)=O)C(C)OP(=O)(O)O (single isomer, unassigned) | 140 µM
